Data: ChEMBL document CHEMBL4431316, “New 6-Aminoquinoxaline Derivatives with Neuroprotective Effect on Dopaminergic Neurons in Cellular and Animal Parkinson Disease Models” (J Med Chem, 2016)
Calls of active or inactive are those of the source. The calls are words filed in the database; no cut-off is given here.

Tests used:
Rattus norvegicus [1] = organism: Rattus norvegicus; assay: Antioxidant activity in Sprague-Dawley rat DA neuron assessed as reduction in ferrous iron-mediated neuron death at 5 uM; type: functional
Summary of the method: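 Midbrain cultures with DA cell death driven by a Fenton-type reaction, ferrous iron reacting with molecular oxygen in the medium (chronic oxidative stress). Test compound 1-10 µM; desferrioxamine 10 µM as positive control. Readout is DA neuron (TH+) survival. P < 0.05 vs control cultures.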

[2] = target: T1, Amine oxidase [flavin-containing] B (Rattus norvegicus, UniProt P19643); assay: Inhibition of rat mitochondrial MAO-B using DAB as substrate incubated for 30 mins by HPLC analysis
T1 sequence (P19643 whole entry): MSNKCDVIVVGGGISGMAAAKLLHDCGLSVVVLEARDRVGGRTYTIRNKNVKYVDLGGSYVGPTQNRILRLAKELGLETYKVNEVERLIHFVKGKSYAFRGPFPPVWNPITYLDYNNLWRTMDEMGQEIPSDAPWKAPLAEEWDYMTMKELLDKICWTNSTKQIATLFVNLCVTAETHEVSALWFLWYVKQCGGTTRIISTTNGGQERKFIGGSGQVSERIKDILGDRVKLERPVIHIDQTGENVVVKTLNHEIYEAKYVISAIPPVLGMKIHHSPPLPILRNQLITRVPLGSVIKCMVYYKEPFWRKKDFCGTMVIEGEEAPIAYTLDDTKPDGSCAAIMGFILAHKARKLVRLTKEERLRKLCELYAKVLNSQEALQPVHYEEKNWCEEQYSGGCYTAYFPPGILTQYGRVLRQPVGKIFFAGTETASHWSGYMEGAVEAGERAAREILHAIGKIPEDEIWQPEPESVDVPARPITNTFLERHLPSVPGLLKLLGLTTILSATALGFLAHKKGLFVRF

Mus musculus [3] = assay: (§1) Neuroprotective activity against MPTP-induced C57BL/6 mouse SN DA neuron toxicity model assessed as survival of Th immunopositive cells at 50 mg/kg/day, po bid pretreated for 3 days followed by MPTP challenge and further administration of compound up to day 11 by immunohistochemical analysis relative to control; type: functional; conditions: C57BL/6, po
Summary of the method: (§2)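 C57BL/6 mice given sub-chronic MPTP treatment. Test agent given per os twice daily (2x25 or 2x50 mg/kg/day) for 11 days. TH+ neurons counted in one hemisphere per mouse. Expressed as % of vehicle-treated mice, mean ± SEM, n=9-12.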

[4] = Neuroprotective activity in Sprague-Dawley rat DA neuron death PD model assessed as survival of Th immunopositive cells at 10 uM after 10 days by immunofluorescence assay relative to control; type: functional; conditions: 240 h, read-out: Survival
Summary of the method: (§3)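 Midbrain cultures in which DA neurons die spontaneously and selectively through a mechanism involving immature astrocytes and calcium dyshomeostasis. Compounds were present for 10 days in vitro, screened at 50 µM (100 µM for one analog) and retested at 10 µM. dbcAMP 1 mM served as reference. Surviving TH+ neurons were counted and expressed as % of corresponding untreated control cultures.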

Rattus norvegicus [5] = organism: Rattus norvegicus; assay: Neuroprotective activity in Sprague-Dawley rat DA neuron death PD model assessed as survival of Th immunopositive cells treated at 10 to 50 uM in presence of GDNF for 10 days followed by deprivation of GDNF for next 5 days by immunofluorescence assay; type: functional
Summary of the method: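 Midbrain cultures kept with GDNF (20 ng/ml) for 10 days, then deprived of GDNF from 11 to 15 DIV, with test compound 10-50 µM. TH+ neurons counted and compared with cultures kept on GDNF to 15 DIV. P < 0.05 vs GDNF-treated and vs GDNF-deprived cultures.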

Mus musculus [6] = assay: Neuroprotective activity against MPTP-induced C57BL/6 mouse DA neuron toxicity model assessed as decrease in striatal DOPAC level at 50 mg/kg/day, po bid pretreated for 3 days followed by MPTP challenge and further administration of compound up to day 11 by HPLC method; type: functional, organism-based
Rattus norvegicus [7] = organism: Rattus norvegicus; assay: Neuroprotective activity in Sprague-Dawley rat DA neuron death PD model assessed as survival of Th immunopositive cells at 50 uM after 10 days in presence of anti-GDNF antibody by immunofluorescence assay; type: functional
Mus musculus [8] = assay: as §1, with “25” for “50”, “(reference value: 61 +/- 5%)” for “relative to control”; type: functional; conditions: C57BL/6, po; summary of the method: as §2
Rattus norvegicus [9] = organism: Rattus norvegicus; assay: Neuritogenic activity in Sprague-Dawley rat DA neuron death PD model assessed as development of neurite network in Th immunopositive cells at 10 to 50 uM after 10 days by microscopic analysis relative to control; type: functional, cell-based
Summary of the method: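 Midbrain cultures treated or not with test compound (10-50 µM) for 10 DIV, then immunostained for TH. Neuritic network of TH+ neurons examined microscopically against control neurons. DbcAMP 1 mM as reference protective molecule.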

Rattus norvegicus [10] = organism: Rattus norvegicus; assay: Neuroprotective activity in Sprague-Dawley rat DA neuron death PD model assessed as inhibition of calcium mobilization at 50 uM after 10 days in presence of L-type voltage gated calcium channel blocker nifedipine; type: functional
Mus musculus [11] = assay: Neuroprotective activity against MPTP-induced C57BL/6 mouse DA neuron toxicity model assessed as restoration of striatal HVA level at 25 mg/kg/day, po bid pretreated for 3 days followed by MPTP challenge and further administration of compound up to day 11 by HPLC method (reference value: 53 +/- 3%); type: functional
Astrocyte [12] = assay: Neuroprotective activity in Sprague-Dawley rat astrocytes assessed as effect on vimentin positive cell density and morphology at 10 uM by fluorescence microscopic method; type: functional, cell-based
Summary of the method: (§4)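 Midbrain cultures labelled for vimentin, a glial marker. Density and morphology of glial cells scored semi-quantitatively by fluorescence microscopy. Compounds tested at 10 and 50 µM, one at 100 µM; dbcAMP as reference.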

Astrocyte [13] = assay: Neuroprotective activity in Sprague-Dawley rat astrocytes assessed as [methyl-3H]thymidine incorporation at 10 to 50 uM after 8 days by liquid scintillation counting assay relative to control; type: functional
Summary of the method: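 Glial proliferation in midbrain cultures measured as [methyl-3H]-thymidine incorporation at 8 DIV, with test compound 10-50 µM. DbcAMP 1 mM as positive control. Expressed as % of control.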

[14] = Neuroprotective activity in Sprague-Dawley rat DA neuron death PD model assessed as survival of Th immunopositive cells at 50 uM after 10 days by immunofluorescence assay; type: functional; conditions: 240 h, read-out: Survival; summary of the method: as §3
Mus musculus [15] = assay: Neuroprotective activity against MPTP-induced C57BL/6 mouse DA neuron toxicity model assessed as restoration of striatal HVA level at 50 mg/kg/day, po bid pretreated for 3 days followed by MPTP challenge and further administration of compound up to day 11 by HPLC method; type: functional, organism-based
Rattus norvegicus [16] = organism: Rattus norvegicus; assay: Neuroprotective activity in Sprague-Dawley rat DA neuron death PD model assessed as inhibition of calcium mobilization at 50 uM after 10 days in presence of RyR channel blocker dantrolene; type: functional
Mus musculus [17] = assay: Neuroprotective activity against MPTP-induced C57BL/6 mouse DA neuron toxicity model assessed as restoration of striatal DA level at 50 mg/kg/day, po bid pretreated for 3 days followed by MPTP challenge and further administration of compound up to day 11 by HPLC method; type: functional, organism-based
Mus musculus [18] = assay: Neuroprotective activity against MPTP-induced C57BL/6 mouse DA neuron toxicity model assessed as restoration of striatal DA level at 25 mg/kg/day, po bid pretreated for 3 days followed by MPTP challenge and further administration of compound up to day 11 by HPLC method (reference value: 28 +/- 2%); type: functional
Astrocyte [19] = assay: Neuroprotective activity in Sprague-Dawley rat astrocytes assessed as effect on vimentin positive cell density and morphology at 50 uM by fluorescence microscopic method; type: functional, cell-based; summary of the method: as §4
Mus musculus [20] = assay: Neuroprotective activity against MPTP-induced C57BL/6 mouse DA neuron toxicity model assessed as reduction of striatal DA turnover at 25 mg/kg/day, po bid pretreated for 3 days followed by MPTP challenge and further administration of compound up to day 11 by HPLC method; type: functional; set-up: scale not given: the % may be the effect or the level left
Rattus norvegicus [21] = organism: Rattus norvegicus; assay: Neuroprotective activity in Sprague-Dawley rat DA neuron death PD model assessed as increase in [2,5,6-3H]DA uptake at 10 to 50 uM after 10 days by liquid scintillation counting spectrometric analysis; type: functional
Summary of the method: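 Midbrain cultures in which DA neurons die spontaneously and selectively. Treated with test compound (10-50 µM) or dbcAMP (1 mM, reference) up to 10 DIV. Tritium-labeled DA uptake quantified as a marker of DA cell function and differentiation. Uptake rate per TH+ neuron also derived. *P < 0.05 vs control.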

## Nc1ccc2ncc(-c3ccccc3)nc2c1
Rattus norvegicus [1]
  Activity: Active
[2]
  IC50: 513 µM
Mus musculus [3]
  survival at 50 mg/kg/day: 91%
[4]
  viability at 10 µM: 152%
Rattus norvegicus [5]
  Activity: Active
Mus musculus [6]
  Activity: Active
Rattus norvegicus [7]
  Activity: Active
Mus musculus [8]
  survival at 25 mg/kg/day: 78%
Rattus norvegicus [9]
  Activity: Active
Rattus norvegicus [10]
  inhibition: Active
Mus musculus [11]
  Activity: 64%
Astrocyte [12]
  Activity: inactive
Astrocyte [13]
  Activity: 93.8%
[14]
  viability at 50 µM: 226%
Mus musculus [15]
  Activity: Active
Rattus norvegicus [16]
  inhibition: inactive
Mus musculus [17]
  Activity: Active
Mus musculus [18]
  Activity: 39%
Astrocyte [19]
  Activity: inactive
Mus musculus [20]
  Activity: 36%
Rattus norvegicus [21]
  Activity: Active
